Screening results from PubChem BioAssay.
CSN deneddyl inh: inhibitors of CSN-mediated cullin deneddylation, primary screen, biochemical, fluorescence polarization, uHTS. Purified CSN, SCF-Nedd8-OG deneddylation. inhibition, % at 12.5 µM. 360,000 compounds, 0.38% hits;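 active = pattern-corrected inhibition above about 35%, with an unprinted fluorescence ratio check between 0.5 and 1.5, limit read from the data, passing the limit was not always enough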
Target sequence (Q92905 whole entry, looked up, one chain of several): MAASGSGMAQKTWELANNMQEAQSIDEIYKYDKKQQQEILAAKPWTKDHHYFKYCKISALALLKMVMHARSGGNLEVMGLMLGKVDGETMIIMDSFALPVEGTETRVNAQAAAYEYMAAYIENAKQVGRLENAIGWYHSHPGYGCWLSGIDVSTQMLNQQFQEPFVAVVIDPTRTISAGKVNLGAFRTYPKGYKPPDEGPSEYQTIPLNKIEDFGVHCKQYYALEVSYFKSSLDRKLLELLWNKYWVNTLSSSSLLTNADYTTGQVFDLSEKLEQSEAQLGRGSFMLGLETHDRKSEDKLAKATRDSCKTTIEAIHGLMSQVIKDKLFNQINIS
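Assay system: Purified human Csn5 enzyme expressed in HEK293T cells | Amount: Enzyme 0.24 nM | Measured by: Fluorescence polarization readout | Medium: Tris/NaCl/DTT buffer, pH 7.5 | Compound dosing: One concentration, 12.5 µM, 0.25% DMSO | Times: 90 min incubation of compound, enzyme and substrate at room temperature | Control set: no-enzyme wells high, enzyme-with-substrate wells low | Read-out: % inhibition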
HNF4A DNA FP: change in binding of human HNF4A to DNA, primary screen, biochemical, fluorescence polarization, FITC-DNA. 360,000 compounds, 0.3% hits. Hepatocyte nuclear factor 4-alpha (Homo sapiens), P41235. 1 h. activity change, % at 10 µM. AID 1224865, 2016; in the data active = activity change above about 30%, passing the limit was not always enough
Rpn11 inh: Rpn11 (PSMD14) deubiquitinase inhibitors, primary screen, biochemical, fluorescence polarization, uHTS; 26S proteasome non-ATPase regulatory subunit 14 (Homo sapiens), O00487; human 26S proteasome, Ub4-pepOG fluorescence polarization; 20S core pre-blocked with epoxomicin; inhibition, % at 20 µM; 360,000 compounds, 0.59% hits; AID 588493, 2011;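 active = inhibition at 20 µM, scaled to each plate's controls, above about 33%, limit read from the data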
Target sequence (O00487 whole entry, looked up): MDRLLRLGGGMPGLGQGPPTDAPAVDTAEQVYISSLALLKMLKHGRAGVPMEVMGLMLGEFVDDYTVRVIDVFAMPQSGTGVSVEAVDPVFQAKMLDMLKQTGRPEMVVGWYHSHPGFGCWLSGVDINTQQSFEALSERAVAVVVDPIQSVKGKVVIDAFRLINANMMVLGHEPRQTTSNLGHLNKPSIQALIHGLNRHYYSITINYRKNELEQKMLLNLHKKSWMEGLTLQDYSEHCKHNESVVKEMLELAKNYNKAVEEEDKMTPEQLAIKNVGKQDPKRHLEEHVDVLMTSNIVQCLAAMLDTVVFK
IDE cell inh: human IDE inhibitors in live cells, primary screen, fluorescence polarization, HEK cells, FAbetaB substrate; Insulin-degrading enzyme (Homo sapiens), P14735; inhibition, % at 5.59 µM; AID 434962, 2010; FAbetaB cleavage; 320,000 compounds, 0.41% hits;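 active = percent inhibition above the average of all tested compounds plus 3 SD, set per screening campaign, cut at about 16% in these data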;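 also: IDE supplied by intact live HEK cells; FP after avidin binding of uncleaved biotin substrate so inhibition keeps polarization high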
IDE cell activ: human IDE activators in live cells, primary screen, fluorescence polarization, HEK cells, FAbeta-B substrate. 340,000 compounds, 0.073% hits. AID 493087, 2011. FAbeta-B cleavage; 0% vehicle, 100% cell-free pure enzyme wells. activation, % at 5.96 µM;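 active = activation above the mean of all tested compounds plus 3 SD, set per screening campaign, cut at about 17% in these data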
TPT1 inh: Candida albicans TPT1 enzyme inhibitors, primary screen, biochemical, fluorescence polarization | recombinant caTPT1, FP RNA substrate dephosphorylation | tRNA 2'-phosphotransferase TPT1 (Candida albicans SC5314) | inhibition, % at 5 µM | 300,000 compounds, 0.81% hits;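 active = inhibition above the mean of all tested compounds plus 3 SD, set per screening campaign, cut at about 24% in these data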
Rpn11 inh conf: Rpn11 (PSMD14) deubiquitinase inhibitors, confirmation, biochemical, fluorescence polarization, single concentration. purified human 26S proteasome, Ub4-pepOG fluorescence polarization; proteasome pretreated with epoxomicin. AID 602318, 2012. inhibition, % at 20 µM. shares compounds with Rpn11 inh. 1,900 compounds, 29% hits
MMP-2 inh: MMP-2 enzyme inhibition, confirmation, counter-screen for RPN11 inhibitor project, biochemical, fluorescence, single concentration; inhibition, % at 20 µM; shares compounds with Rpn11 inh; 1,900 compounds, 4% hits; recombinant MMP-2, FRET peptide cleavage fluorescence;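 also: human MMP-2 activated beforehand with APMA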
Thrombin FP: bovine thrombin protease inhibition, confirmation, counter-screen for Rpn11 inhibitor project, biochemical, fluorescence polarization, single concentration; shares compounds with Rpn11 inh; bovine thrombin cleavage of Ub4-pepOG; inhibition, % at 20 µM; 1,900 compounds, 13% hits; AID 602333, 2012;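 active = mean inhibition at least 40% at 20 µM, or signal 3 deviations below plate average, so some actives read negative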
Of the large screens only hits and unclear results are named; the others gave an inactive call (follow-up assays come after a bar, where shown). Compounds with a hit are over-represented: about 1.7% of the library has one in this group of screens. Rule as the data show it, unless noted: active = inhibition above about 40%; inactive = the rest.

Cc1ccc(/C=C2\SC(=S)N(CCC(=O)NNC(=O)c3ccncc3)C2=O)cc1	Rpn11 inh 44.4 (no result: IDE cell activ) | Rpn11 inh conf inactive | MMP-2 inh inactive | Thrombin FP inactive
COc1cc(/C=C(/C#N)c2nc3ccccc3[nH]2)ccc1OCc1ccc(C(=O)O)o1	none
O=c1cc(-c2ccc(Cl)c(Cl)c2)[nH][nH]1	none
CC(C)C[C@@H](CN)NC(=O)c1nc[nH]c1C(=O)N[C@@H](C)C(=O)CNC[C@H](C)NC(=O)c1nc[nH]c1C(=O)N[C@@H](CC(C)C)C(=O)O	none (no result: IDE cell inh, TPT1 inh)
Cc1ccc(NC(=O)C(c2ccccc2)N2CCN(CC(=O)N3CCOCC3)CC2)cc1Cl (stereo not given)	none (no result: TPT1 inh)
COc1ccc(NC(=O)c2ccc(C)cc2Cl)c([N+](=O)[O-])c1	Rpn11 inh 48.0 | Rpn11 inh conf inactive | MMP-2 inh inactive | Thrombin FP inactive
N#Cc1cc2c(nc1SCC(=O)Nc1sc3c(c1C#N)CCC3)CCC2	none
Cn1c(CC(O)c2nc3ccccc3n2C)nc2ccccc21 (stereo not given)	none (no result: IDE cell inh, IDE cell activ, TPT1 inh)
Cc1cccc(C)c1-n1nnnc1C1(C)CCC(=O)N1CCCN1CCOCC1 (stereo not given)	none (no result: Rpn11 inh, IDE cell inh, IDE cell activ, TPT1 inh)
CSc1nc2nccc(-c3ccc(Oc4ccccc4)cc3)n2n1	none
Cc1c(C(=O)N2CCOCC2)sc(NC(=O)c2ccc3c(c2)OCO3)c1C#N	Rpn11 inh 41 | Rpn11 inh conf inactive | MMP-2 inh inactive | Thrombin FP inactive
C(=C\c1ccccc1)/CN1CCN(C(CCc2ccccc2)c2nnnn2C2CCCCC2)CC1 (stereo not given)	none (no result: IDE cell inh, IDE cell activ, TPT1 inh)
Cc1cc(NC(=O)c2cccc(S(=O)(=O)N(C)C)c2)n(-c2ccccn2)n1	Rpn11 inh 92.1 | Rpn11 inh conf inactive | MMP-2 inh inactive | Thrombin FP inactive
O=C1C(=Cc2cn(-c3ccccc3)nc2-c2ccc(OCc3ccc(Cl)cc3)cc2)SC(=S)N1CCS(=O)(=O)O	CSN deneddyl inh 79.8, Rpn11 inh 116.3 (no result: IDE cell inh, IDE cell activ, TPT1 inh) | Rpn11 inh conf 103.8 | MMP-2 inh 64.6 | Thrombin FP 182.9
Cc1ccc(S(=O)(=O)N2CCN(C(=O)COC(=O)/C=C/c3ccc([N+](=O)[O-])cc3)CC2)c(C)c1	Rpn11 inh 65 (no result: TPT1 inh) | Rpn11 inh conf inactive | MMP-2 inh inactive | Thrombin FP inactive
O=C1c2ccccc2C(=O)c2cc(N3CCCCC3)ccc21	Rpn11 inh 42.9 (no result: IDE cell inh, TPT1 inh) | Rpn11 inh conf inactive | MMP-2 inh inactive | Thrombin FP inactive
Cc1cccc(NC(=O)C(C)SCc2nc3sc4c(c3c(=O)[nH]2)CCCC4)n1 (stereo not given)	Rpn11 inh 48 | Rpn11 inh conf inactive | MMP-2 inh inactive | Thrombin FP inactive
CCNC(=S)/N=C(\N)Nc1nc(C)c2cc(C)ccc2n1	Rpn11 inh 44 | Rpn11 inh conf inactive | MMP-2 inh inactive | Thrombin FP inactive
Cc1ccc(O)c(C(=O)c2cc(C#N)c(=O)n(Cc3ccccc3)c2)c1	Rpn11 inh 40 | Rpn11 inh conf inactive | MMP-2 inh inactive | Thrombin FP inactive
Cn1c(=O)oc2cc(S(=O)(=O)N3CCN(c4ccccc4F)CC3)ccc21	Rpn11 inh 48.1 | Rpn11 inh conf 71.2 | MMP-2 inh inactive | Thrombin FP inactive
C=C(C)CSc1nc2sc3c(c2c(=O)n1C1CCCCC1)CCN(C)C3	Rpn11 inh 59.5 | Rpn11 inh conf inactive | MMP-2 inh inactive | Thrombin FP inactive
COc1ccc(C2CC(c3cccs3)=NN2C(=O)COC(=O)c2cncc(Br)c2)cc1OC (stereo not given)	Rpn11 inh 43 | Rpn11 inh conf inactive | MMP-2 inh 63 | Thrombin FP inactive
CCOc1cc(/C=C2\SC(=O)N=C2N)ccc1O	Rpn11 inh 51 | Rpn11 inh conf inactive | MMP-2 inh inactive | Thrombin FP inactive
c1ccc(CNc2nc(-c3cccnc3)nc3ccccc23)cc1	none (no result: IDE cell inh, TPT1 inh)
COc1ccc(Cc2c(-c3ccco3)nc3ccc(Br)cn23)c(C)c1	none (no result: IDE cell inh, IDE cell activ, TPT1 inh)
COc1ccc(Cn2nnnc2C(c2ccccc2Cl)N2CCC(C(N)=O)CC2)cc1 (stereo not given)	none
O=C(CN1CCN(c2ccccn2)CC1)NC1CCCC1	Rpn11 inh 86 | Rpn11 inh conf inactive | MMP-2 inh inactive | Thrombin FP 59
Cc1nc2c(sc3nc(N4CCOCC4)c4c(c32)CC(C)(C)OC4)c(-c2ccc(Cl)cc2)c1C(=O)O	Rpn11 inh 57 | Rpn11 inh conf inactive | MMP-2 inh inactive | Thrombin FP inactive
CSc1nc2nccc(-c3ccc(-c4ccccc4)cc3)n2n1	Rpn11 inh 60 | Rpn11 inh conf inactive | MMP-2 inh inactive | Thrombin FP inactive
COc1ccc(-n2nc3c(N4CCC(C(=O)NCc5cccc(C)c5)CC4)nnc(C)c3c2C)cc1	Rpn11 inh 71.4 | Rpn11 inh conf 55.0 | MMP-2 inh inactive | Thrombin FP inactive
O=C(Nc1ccc(Cl)c([N+](=O)[O-])c1)c1ccc2c(c1)OCCO2	none
COC(=O)C(C)N1C(=O)S/C(=C\c2cc(C)n(-c3ccccn3)c2C)C1=O (stereo not given)	Rpn11 inh 136 | Rpn11 inh conf inactive | MMP-2 inh inactive | Thrombin FP inactive
COc1ccc(CCNC(=O)CC(=O)N/N=C/c2ccc(C(=O)O)cc2)cc1OC	none
CCCCCCCCCCCCCCCC(O)C[N+](C)(C)CCO (stereo not given)	Rpn11 inh 62.1 (no result: IDE cell inh, TPT1 inh) | Rpn11 inh conf 77.2 | MMP-2 inh inactive | Thrombin FP inactive
Cc1nnc(N2CCC(C(=O)N3CCCCCC3)CC2)c2nn(-c3ccc(Cl)cc3)c(C)c12	none
